Source: PubChem (The Scripps Research Institute Molecular Screening Center)
Sampled rows, rich in hits. Any-hit rate of the full collection: about 1.8%.
M4 antag – CHRM4 antagonism in calcium assay; P08173; CHO-hM4 cells, ACh EC80, Fluo-8 calcium fluorescence; inhibition, % at 3 µM; 0.73% of 360,000 active;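 active = inhibition above its plate's cutoff, the mean inhibition of sample wells plus 3 SD, cut at about 27% in these data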
Target sequence (P08173 whole entry, looked up): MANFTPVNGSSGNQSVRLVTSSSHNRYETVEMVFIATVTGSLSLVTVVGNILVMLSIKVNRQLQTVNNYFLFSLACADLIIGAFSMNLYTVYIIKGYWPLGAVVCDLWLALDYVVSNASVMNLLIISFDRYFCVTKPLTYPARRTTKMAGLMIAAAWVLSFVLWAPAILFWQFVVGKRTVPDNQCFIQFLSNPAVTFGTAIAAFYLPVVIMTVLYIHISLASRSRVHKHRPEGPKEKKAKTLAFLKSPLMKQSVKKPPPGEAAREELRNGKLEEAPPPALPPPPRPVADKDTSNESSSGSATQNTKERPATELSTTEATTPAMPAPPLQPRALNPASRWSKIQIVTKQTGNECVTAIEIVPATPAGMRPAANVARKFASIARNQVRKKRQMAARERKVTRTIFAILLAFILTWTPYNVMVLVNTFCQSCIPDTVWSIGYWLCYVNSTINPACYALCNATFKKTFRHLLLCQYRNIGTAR
CHRM5 antagonist – antagonists of human muscarinic M5 receptor (CHRM5); inhibition, % at 3 µM; P08912; 0.59% of 360,000 active; CHO-hM5 cells, Fluo-8 calcium fluorescence, ACh EC80;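 active = inhibition above a per-plate cutoff, the mean of that plate's test compounds plus 3 SD, cut at about 27% in these data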
CHRM4 agonist – agonists of human muscarinic M4 receptor (CHRM4); 0.14% of 360,000 active; activation, % at 3 µM; CHO-K1 hM4/Gqi5, Fluo-8 calcium fluorescence; vehicle 0%, full acetylcholine response 100%; P08173;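 active = activation above the run mean over all test wells plus 3 SD, cut at about 32% in these data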;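 note: peak over basal fluorescence ratio per well then scaled between controls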
CHRM5 PAM – positive allosteric modulators of human muscarinic M5 receptor; CHO-K1 hM5, Fluo-8 calcium, ACh EC20 PAM; 0% = ACh EC20, 100% = ACh EC100; activation, % at 3 µM; 0.3% of 360,000 active;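 active = activation above the run cutoff, the mean activation of all test compounds plus 3 SD, cut at about 18% in these data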
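Probe or stimulus: acetylcholine, EC20 level; Assay system: human M5 receptor in CHO-K1 cells; Schedule: compound preincubation 140 s before EC20 acetylcholine addition; Technique: intracellular calcium via Fluo-8 fluorescence; Dosing: single-point, 3 µM nominal; Read-out basis: percent activation from peak-over-basal fluorescence ratio, scaled EC20-to-EC100 acetylcholine; Repeats: one well per compound, no replicates.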
CHRM5 agonist – CHRM5 agonism in calcium assay; CHO-K1 hM5 cells, Fluo-8 calcium fluorescence; 0% DMSO wells, 100% maximal acetylcholine response; activation, % at 3 µM; 0.19% of 360,000 active; AID 624037;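 active = activation above the run's mean over test compounds plus 3 SD, cut at about 23% in these data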;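 note: signal is peak over basal fluorescence ratio across the kinetic read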
CHRM4 PAM – potentiates acetylcholine response at human M4 receptor | P08173 | 0.4% of 360,000 active | CHO-K1 hM4/Gqi5, Fluo-8 calcium fluorescence, ACh EC20; 0% = ACh EC20, 100% = maximal ACh | AID 624126 | activation, % at 3 µM;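 active = activation above its plate's cutoff, the mean activation of sample wells plus 3 SD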
Large screens that a line does not name were inactive.

Cc1ccc2cc(CN(CCN(C)C)C(=S)Nc3ccccc3)c(=O)[nH]c2c1C	CHRM5 antagonist 36.7, CHRM5 agonist 43.1
COc1ccc(S(=O)(=O)Nc2ccccc2C(=O)Nc2nc(-c3ccc(F)cc3)cs2)cc1OC	M4 antag 33, CHRM5 antagonist 43
CCc1nnc(NC(=O)CSc2nnc3nc(C)cc(C)n23)s1	CHRM4 PAM 18
CC(=O)OCC1OC(n2cc(F)c(=O)[nH]c2=O)C(OC(C)=O)C1OC(C)=O (stereo not given)	none
Cc1cccc2c1N(CCCOc1ccccc1)C(=O)C2=O	CHRM5 agonist 27
COc1ccc(-n2nnnc2C(c2ccccc2OC(F)(F)F)N2CCN(C/C=C/c3ccccc3)CC2)cc1 (stereo not given)	none
CS(=O)(=O)N1CCC(C(=O)Nc2ccc(C(N)=O)cc2)CC1	none
CC(C)C(C)N(Cc1cccc(C(=O)O)c1)C(=O)c1ccc2ccccc2n1 (stereo not given)	CHRM5 PAM 22.5
O=C(O)CSc1nnc2c(n1)[nH]c1ccccc12	CHRM5 antagonist 34.4
Cc1cccc(NC2(C(=O)O)CCCC2)c1	none
COc1ccc(-c2ccc(C(=O)NCc3ccncc3)c3occc23)c(C)c1	CHRM5 antagonist 32.3
Cc1c(C(c2ccccc2O)c2c(C)n(C)n(-c3ccccc3)c2=O)c(=O)n(-c2ccccc2)n1C	none
Cc1cc(C)c2c(=O)n(CC(=O)Nc3cccc(F)c3)sc2n1	none
Cc1ccc(S(=O)(=O)NCCNS(=O)(=O)c2ccc(C)cc2)cc1	none
CC1CCCCC1NC1=NCCS1 (stereo not given)	none
COc1ccc(CC(NC(C)=O)C(=O)N2CCN(C(=O)N(C(C)C)C(C)C)CC2)cc1 (stereo not given)	M4 antag 29
C=C1c2cc3c(cc2NC(=S)N1Cc1ccccc1)OCO3	none
NC(=O)c1nnsc1-c1ccco1	none
O=C(CSCc1ccc(C(=O)O)cc1)Nc1ccc2ccccc2c1	M4 antag 34.1
O=C(CC1C=CCC1)Nc1ccccc1 (stereo not given)	CHRM5 PAM 20.5
CC(=O)OCC(=O)[C@H]1CC[C@H]2[C@@H]3CCC4=CC(=O)CC[C@]4(C)[C@H]3CC[C@]12C	M4 antag 57
CCOC(=O)C1(Cc2cccc(Cl)c2)CCCN(C(=O)c2ccc(COC)s2)C1 (stereo not given)	none
COC(=O)CS(=O)(=O)c1nnc([C@H](Cc2ccccc2)NC(=O)OC(C)(C)C)o1	M4 antag 77
COc1cccc(N(C(=O)c2snc(C(N)=O)c2N)C(C(=O)NCc2ccccc2)c2ccc(O)cc2)c1 (stereo not given)	CHRM5 antagonist 31
Cc1nc2nc(-c3ccccc3)cn2nc1C	CHRM4 PAM 18
Cc1cc(F)ccc1S(=O)(=O)Nc1ccccc1C(=O)NC1CCN(Cc2ccccc2)CC1	none
c1ccc2c(c1)C1=NCCN1c1ccccc1-2	none
Cc1noc(C)c1C(=O)OCC(=O)Nc1ccc(N2CCOCC2)cc1	CHRM4 PAM 20.1
O=C1CCC(=O)N1c1ccc(S(=O)(=O)N2CCCC2)cc1	none
CCCCOC(=O)/C(=C\c1ccc([N+](=O)[O-])o1)NC(=O)c1ccccc1	M4 antag 29
C=CCc1cc(C=O)cc(OC)c1OCc1ccc(C(=O)O)cc1	CHRM4 PAM 20
Cc1nc(-c2cccc(NC(=O)c3ccc(Br)o3)c2)cs1	CHRM5 antagonist 26.9
CC(C)(C)OC(=O)N1CCC(C(=O)Nc2cccc(C(=O)NCCCc3ccccc3)c2)CC1	none
NS(=O)(=O)c1cc(C(=O)Nc2ccc3c(c2)OCCCO3)ccc1Cl	none
O=C(NCCCN1CCOCC1)c1ccccc1N1C(=O)[C@@H]2Cc3c([nH]c4ccccc34)C(c3cccc(Cl)c3)N2C1=O (stereo not given in full)	none
Nc1ncnc2nc(SCc3ccc(Cl)cc3Cl)[nH]c12	none
C[C@H](CO)N1C[C@H](C)[C@H](CN(C)Cc2ccc(Oc3ccccc3)cc2)Oc2cc(Br)ccc2S1(=O)=O	none
COc1ccc(NC(=O)Cc2ccccc2)cn1	none
S=c1nc[nH]c2c1ncn2C1CCCO1 (stereo not given)	CHRM5 PAM 19
Cc1cccc2c1N(CCCOc1ccc(C(C)(C)C)cc1)C(=O)C2=O	none
O=C1CC(N2CCN(C/C=C/c3ccccc3)CC2)C(=O)N1Cc1cccs1 (stereo not given)	M4 antag 34, CHRM5 antagonist 39
Cc1ccc(CC2C(=O)N(CC(=O)O)C(=O)C2C)cc1 (stereo not given)	M4 antag 29
COc1ccc(NC(=O)/C(Cl)=C(/Cl)S(=O)Cc2ccc(Cl)cc2)cn1 (stereo not given)	M4 antag 30
C/C=C(/C)C(=O)OC1CC(C)(C)C[C@H]2C3=CC[C@@H]4[C@@]5(C)CCC(O[C@@H]6O[C@@H](C(=O)O)[C@@H](O)C(O[C@@H]7OC[C@H](O)[C@@H](O)[C@@H]7O[C@@H]7OC(CO)C(O)[C@@H](O)[C@@H]7O)C6O[C@@H]6OC(CO)C(O)C(O)C6O)[C@@](C)(CO)[C@@H]5CC[C@]4(C)[C@]3(C)CC(O)[C@@]12CO (stereo not given in full)	CHRM4 agonist 75
C[C@@H]1CN([C@H](C)CO)C(=O)CCCn2nncc2CO[C@H]1CN(C)S(C)(=O)=O	M4 antag 100.6
NC(=O)c1ccsc1NC(=O)COC(=O)c1ccc(Cl)cc1	none
OC(COC(c1ccccc1)c1ccccc1)CN1CCCCC1 (stereo not given)	none
CCC(C(=O)NCc1cccs1)n1nc(C)n2c(cc3occc32)c1=O (stereo not given)	CHRM5 PAM 26
CCCCN1C(=O)C(=O)N(CC(=O)Nc2sc(CC)cc2C(=O)OCC)C1=O	none
O=C(c1cccc(Br)c1)N1CCN(c2ccc(N3CCOCC3)nn2)CC1	none
CCCCCNC(=O)C(CCc1ccccc1)n1c(=O)c(-c2cc3ccccc3[nH]2)nc2ccccc21 (stereo not given)	none
CC(C)CC(NC(=O)c1ccc(Cl)cc1Cl)C(=O)O (stereo not given)	CHRM5 PAM 19.3
COc1cc(/C=C/C(=O)OCC(=O)N2c3ccccc3NC(=O)C2(C)C)cc(OC)c1OC	none
O=C(c1ccccc1)c1sc(N2CCCCCC2)nc1-c1ccccc1	none
CC(=O)Nc1cc(-c2cccc(C(=O)NCCO)c2)cn2c(-c3ccc(F)c(Cl)c3)cnc12	none
